Data set [1] is described as follows: Drug metabolism in human liver S9 fraction assessed as SULT-mediated compound sulfation by measuring M1 formation at 1 uM pretreated for 5 mins followed by NADPH/UDPGA/ PAPS addition by Q-TOF LC-MS/MS analysis. In kind it is ADME, subcellular. Particulars: s9, 1 µM. The gist of the method:
(§1)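 Human liver S9 fraction (1 mg/mL) in 50 mM Tris buffer, pH 7.5, fortified with NADPH (1 mM), UDPGA and PAPS to support oxidative, glucuronidation and sulfation pathways. Parent loss and metabolites were analysed by Q-TOF LC-MS/MS.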

Data set [2] is described as follows: Half-life in human liver S9 fraction at 1 uM pretreated for 5 mins followed by NADPH/UDPGA/ PAPS addition by Q-TOF LC-MS/MS analysis. It is filed as ADME, subcellular. The gist of the method:
as §1

The nature of data set [3]: Drug metabolism in human liver microsomes assessed as compound oxidation at 1 uM measured after 5 mins in absence of NADPH by Q-TOF LC-MS/MS analysis. In kind it is ADME, microsome. Background: Microsomes from liver hold many membrane-bound enzymes, among them those of drug oxidation.
Data set [4] can be described thus: Drug metabolism in human liver S9 fraction assessed as UGT-mediated compound glucuronidation by measuring M2 formation at 1 uM pretreated for 5 mins followed by NADPH/UDPGA/ PAPS addition by Q-TOF LC-MS/MS analysis. In kind it is ADME, subcellular. The note with it: s9, 1 µM. The gist of the method: as §1
A further data set concerns B16. Kind of data set: Inhibition of alpha-MSH stimulated melanogenesis in mouse B16 cells. In kind it is functional, cell-based.
Data set [5] can be described thus: Drug metabolism in human liver S9 fraction treated with 4-(Benzo[d][1,3]dioxol-5-yl)-N-(4-(trifluoromethyl)benzyl)thiazol-2-amine assessed as metabolite formation at 1 uM pretreated for 5 mins followed by NADPH/UDPGA/ PAPS addition by Q-TOF LC-MS/MS analysis. Particulars: s9, 1 µM. In kind it is ADME, subcellular. The gist of the method: as §1
A short description of data set [6]: Drug metabolism in human liver S9 fraction assessed as compound oxidation by measuring (4-Benzo[1,3]dioxol-5-yl-1-oxo-thiazol-2-yl)-(4-trifluoromethyl-benzyl)-amine formation at 1 uM pretreated for 5 mins followed by NADPH/UDPGA/ PAPS addition by Q-TOF LC-MS/MS analysis. In kind it is ADME, subcellular. Particulars: s9, 1 µM. The gist of the method:
as §1

The nature of data set [7]: Drug metabolism in human liver S9 fraction assessed as SULT-mediated compound sulfation by measuring M3 formation at 1 uM pretreated for 5 mins followed by NADPH/UDPGA/ PAPS addition by Q-TOF LC-MS/MS analysis. In kind it is ADME, subcellular. Particulars: s9, 1 µM. The gist of the method:
as §1

The nature of data set [8]: Drug metabolism in human liver S9 fraction assessed as UGT-mediated compound glucuronidation by measuring M4 formation at 1 uM pretreated for 5 mins followed by NADPH/UDPGA/ PAPS addition by Q-TOF LC-MS/MS analysis. It is filed as ADME, subcellular. Particulars: s9, 1 µM. The gist of the method:
as §1

Data set [9] is described as follows: Drug metabolism in human liver S9 fraction assessed as compound oxidation by measuring 4-[2-(4-Trifluoromethyl-benzylamino)-thiazol-4-yl]-benzene-1,2-diol formation at 1 uM pretreated for 5 mins followed by NADPH/UDPGA/ PAPS addition by Q-TOF LC-MS/MS analysis. In kind it is ADME, subcellular. The note with it: s9, 1 µM. The gist of the method: as §1

Where only a bound is given, the exact number is not on record here.

The half-life is how long it takes for the measured level to halve. For the compound `O=C(/C=C/c1ccc(O)c(O)c1)NCc1ccc(C(F)(F)F)cc1`, the Drug metabolism result in data set [1], in data set [3] and in data set [4] was “Metabolite_Detected” in each case. Moreover, in data set [2], the half-life at 1 µM is 5 min. In general, IC50 refers to the concentration needed to halve the response being measured. A lower IC50 goes with inhibition by little substance. Turning to `Clc1cccc(CNc2nc(-c3ccc4c(c3)OCO4)cs2)c1`, in the data set on B16, half-maximal inhibition (IC50) required 13.2 µM. In other words, the double-digit micromolar range. On to `Oc1ccc(-c2csc(NCc3ccccc3C(F)(F)F)n2)cc1O`, for which the IC50 with B16 turned out to be 2.6 µM. As for `[O-][s+]1cc(-c2ccc3c(c2)OCO3)nc1NCc1ccc(C(F)(F)F)cc1` (stereo not given), the Drug metabolism result in [5] was “Metabolite_Detected”. For the compound `FC(F)(F)c1ccc(CNc2nc(-c3ccc4c(c3)OCO4)cs2)cc1`, the Drug metabolism entry in [6], in [7], in data set [8] and in data set [9] was “Metabolite_Detected” in each case. The half-life at 1 µM in data set [2] is 69.3 min. In the data set on B16, this compound registered an IC50 of 0.9 µM. Consider `Oc1ccc(-c2csc(NCc3cccc(Cl)c3)n2)cc1O`, for which the concentration for half-maximal inhibition (IC50) with B16 was more than 50 µM. Take `Oc1ccc(-c2csc(NCc3ccc(C(F)(F)F)cc3)n2)cc1O`: the Drug metabolism entry in data set [5] is listed as “Metabolite_Detected”. Besides, half-maximal inhibition with B16 (IC50) was put at 32.7 µM. In the data set with B16, `Oc1ccc(-c2csc(NCc3ccccc3)n2)cc1O` gave an IC50 of 2.1 µM.

`Clc1ccc(CNc2nc(-c3ccc4c(c3)OCO4)cs2)cc1` showed an IC50 in the data set with B16 of 37.9 µM. Regarding `Clc1ccccc1CNc1nc(-c2ccc3c(c2)OCO3)cs1`, the midpoint of inhibition in the data set on B16, the IC50, lay at 12.4 µM. Compared with the last compound, the IC50 is about 3.1-fold lower. Compound `FC(F)(F)c1cccc(CNc2nc(-c3ccc4c(c3)OCO4)cs2)c1` had an IC50 in the data set on B16 of 15.3 µM.

`c1ccc(CNc2nc(-c3ccc4c(c3)OCO4)cs2)cc1`: the IC50 in the data set on B16 amounted to 11.1 µM. This IC50 and that of the compound before are within 1.5-fold of each other. In the case of `FC(F)(F)c1ccccc1CNc1nc(-c2ccc3c(c2)OCO3)cs1`, in the data set with B16, the IC50 came to 9.6 µM. In the case of `Oc1ccc(-c2csc(NCc3ccc(Cl)cc3)n2)cc1O`, it took 11.5 µM to reach half-maximal inhibition in the data set on B16 (IC50). Turning to `Oc1ccc(-c2csc(NCc3cccc(C(F)(F)F)c3)n2)cc1O`, the IC50 with B16 was 1.8 µM. On the same count and under the same terms, then `Oc1ccc(-c2csc(NCc3ccccc3Cl)n2)cc1O`, with 2 µM.

(Values after ChEMBL document CHEMBL4177588, “Synthesis, biological evaluation, and metabolic stability of chlorogenic acid derivatives possessing thiazole as potent inhibitors of α-MSH-stimulated melanogenesis” (Bioorg Med Chem Lett, 2017).)
